Screening data as filed in PubChem.
RAD54 inh – inhibitors of human RAD54 branch migration. AID 602329. RAD54 Holliday junction branch migration, FAM/BHQ fluorescence. Q92698. 360,000 tested, 0.14% active. inhibition, % at 10.4 µM;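 active = mean normalized replicate activity at least 40 and at least half of replicates scoring 40 or more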;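 also: 0% = median of neutral control wells and 100% = median of positive control wells; inhibitors cause a drop in the FAM fluorescence signal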
NSD2 HMT inh – NSD2 (human) methyltransferase inhibition | NSD2 peptide methylation, AlphaScreen, 120 min | inhibition, % at 12.5 µM | 310,000 tested, 0.54% active; in the data active = inhibition above about 50%
Target sequence (O96028 whole entry, looked up): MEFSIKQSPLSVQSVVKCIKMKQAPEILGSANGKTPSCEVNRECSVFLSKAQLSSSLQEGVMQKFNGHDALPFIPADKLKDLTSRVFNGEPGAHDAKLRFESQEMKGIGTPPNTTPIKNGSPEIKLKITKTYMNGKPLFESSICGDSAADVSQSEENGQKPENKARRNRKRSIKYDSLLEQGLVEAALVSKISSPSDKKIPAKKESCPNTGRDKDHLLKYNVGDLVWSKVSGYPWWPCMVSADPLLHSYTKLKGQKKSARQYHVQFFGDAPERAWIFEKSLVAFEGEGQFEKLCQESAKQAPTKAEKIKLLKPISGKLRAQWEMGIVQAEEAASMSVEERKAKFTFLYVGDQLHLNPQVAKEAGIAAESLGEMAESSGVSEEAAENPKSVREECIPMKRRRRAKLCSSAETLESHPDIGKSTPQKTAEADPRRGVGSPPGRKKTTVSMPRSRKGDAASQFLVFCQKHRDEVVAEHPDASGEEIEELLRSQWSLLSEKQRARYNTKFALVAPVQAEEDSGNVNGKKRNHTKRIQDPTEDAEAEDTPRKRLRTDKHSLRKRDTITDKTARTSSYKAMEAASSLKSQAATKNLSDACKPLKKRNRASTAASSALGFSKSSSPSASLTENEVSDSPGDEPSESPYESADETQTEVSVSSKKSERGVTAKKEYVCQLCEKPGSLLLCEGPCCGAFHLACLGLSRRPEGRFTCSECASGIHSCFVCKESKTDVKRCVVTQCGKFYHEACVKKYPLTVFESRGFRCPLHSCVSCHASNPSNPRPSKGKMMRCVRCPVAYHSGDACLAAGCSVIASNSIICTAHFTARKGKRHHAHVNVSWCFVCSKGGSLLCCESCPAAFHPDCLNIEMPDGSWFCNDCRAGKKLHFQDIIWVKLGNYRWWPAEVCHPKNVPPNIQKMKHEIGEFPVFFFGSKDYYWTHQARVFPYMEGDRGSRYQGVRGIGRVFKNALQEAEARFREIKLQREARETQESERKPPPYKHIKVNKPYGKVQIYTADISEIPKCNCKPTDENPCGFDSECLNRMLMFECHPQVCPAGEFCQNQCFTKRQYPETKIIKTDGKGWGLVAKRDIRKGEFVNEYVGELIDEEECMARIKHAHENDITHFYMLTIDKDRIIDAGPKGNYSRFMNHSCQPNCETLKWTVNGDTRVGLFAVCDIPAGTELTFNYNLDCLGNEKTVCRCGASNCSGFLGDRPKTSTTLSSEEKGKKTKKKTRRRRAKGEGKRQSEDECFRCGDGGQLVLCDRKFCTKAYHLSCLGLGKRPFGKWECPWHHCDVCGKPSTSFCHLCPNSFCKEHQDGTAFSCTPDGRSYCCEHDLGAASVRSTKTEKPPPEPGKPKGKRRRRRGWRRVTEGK
MLL AF4-AF9 inh – MLL-AF4/AF9 protein interaction inhibition | P42568 | inhibition, % at 10 µM | 350,000 tested, 0.47% active | AlphaScreen, biotin-AF4 peptide binding to FLAG-AF9;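 active = every replicate reaching a set inhibition limit, whatever the replicate mean, cut at about 25% in these data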;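 also: 0% = plate neutral control median and 100% = total signal loss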
RAD52 anneal inh – inhibitors of human RAD52 DNA annealing; 360,000 tested, 0.46% active; recombinant RAD52 DNA annealing, FRET fluorescence; inhibition, % at 18.7 µM; P43351;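 active = every replicate showing at least 50% inhibition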
N-glyco inh – blocks N-linked glycosylation in D54 reporter cells | D54 ERlucT glycosylation luciferase reporter, 24 h; percent of 100 nM tunicamycin response | reporter increase, % at 12.5 µM | 360,000 tested, 0.23% active;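 active = mean luciferase reporter signal, scaled so untreated is 0 and the glycosylation-blocking control 100, at or above a set limit in every replicate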;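 also: luciferase carries N-glycosylation sites so blocking glycosylation raises the light; 0% = median of neutral control wells and 100% = median of 100 nM tunicamycin wells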
FN deposit inh – fibronectin deposition inhibition; AH1F fibroblasts, Alexa488-fibronectin deposition fluorescence, overnight; inhibition, % at 12.6 µM; 350,000 tested, 0.086% active;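 active = mean inhibition across replicates of 30% or more, regardless of how many single replicates reach that level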;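 also: positive control wells lacked labelled fibronectin entirely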
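Material: AH1F fibroblast monolayer depositing Alexa488-labelled fibronectin into matrix / Amount: 10000 AH1F cells per well / Signal: fluorescence 485/525 nm / Medium: DMEM, 2% serum / Compound: single dose, pinned / Incubation: 1 h cell adhesion before compound, then overnight fibronectin incubation / Reagent: Alexa488-FN, 24 nM final / Read-out: inhibition of fibronectin deposition signal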
The depositor's hits bear a star; . = not tested or not shown; ! = repeats disagree. Compounds with a hit are over-represented: about 1.2% of the library has one in this group of screens.

SMILES	RAD54 inh	NSD2 HMT inh	MLL AF4-AF9 inh	RAD52 anneal inh	N-glyco inh	FN deposit inh
CCOc1cc(/C=C/C(=O)Nc2ccc(C(=O)NCCN(CC)CC)cc2)ccc1OCC(C)C	.	5.2	30.9*	26.6	-5.1	23.8
COC(=O)c1cc(=O)n(Cc2cccs2)c(=Nc2ccc(F)cc2)s1	2.1	.	9.2	-4.8	22.5	7.6
COC(=O)c1cn(C(=O)/C=C/c2ccc(OC)c(OC)c2)c2ccccc12	.	.	-0.3	-7.0	36.4*	18.4
Cc1ccc(-c2ccnc3c(Cl)c(C)nn23)cc1	-9.0	-0.9	51.1*	-3.7	-1.5	3.9
CN1Cc2c(N3CCOCC3)nc3sc(C(=O)c4ccc(Br)cc4)c(N)c3c2CC1(C)C	13.6	0.4	30.5*	28.8	2.7	6.9
CC=Cc1ccc2n(c1=O)C[C@H]1[C@H](CO)[C@@H](C(=O)NCc3ccccn3)[C@@H]2N1CCC (mixture of isomers)	8.1	.	-0.2	96.3*	.	.
C[C@H]1CCCCO[C@@H](CN(C)Cc2ccccc2)[C@@H](C)CN([C@@H](C)CO)C(=O)c2cc(NS(=O)(=O)c3ccc(Cl)cc3)ccc2O1	-2.7	.	6.6	39.3	.	-9.3
O=C(CC1CCCC1)Nc1cccc(Br)c1	1.6	-5.2	-3.2	-1.9	-1.6	-3.5
Cc1cccc(S(=O)(=O)N2C[C@H]3[C@@H](c4ccccc42)[C@@H](CO)N3C(=O)C2CC2)c1	8.8	.	-0.6	8.8	.	.
C[C@@H]1CN([C@@H](C)CO)C(=O)c2cc(NS(=O)(=O)c3ccc(Cl)cc3)ccc2O[C@@H](C)CCCCO[C@H]1CN(C)Cc1ccccc1	-5.7	.	-1.6	29.3	.	-3.9
COc1ccc(N2CCN(C(=O)Cn3cncn3)CC2)cc1	3.4	.	6.0	-15.2	-0.7	-5.0
O=C(C1CCCN1S(=O)(=O)c1ccc(Cl)s1)N1CCc2ccccc2C1 (centres undefined)	.	-4.3	.	.	.	.
CCN1CCN(c2cc(C)c3cc(NC(=O)c4cccc(OC)c4)ccc3n2)CC1	1.9	.	4.9	33.7	-2.4	3.5
COc1ccccc1CNc1nc(NCc2ccccc2OC)c2sccc2n1	0.1	0.9	2.5	-9.8	-4.0	11.9
O=C(C1CCOCC1)N1CC2(C1)[C@@H](c1ccccc1)[C@@H](CO)N2CCC(F)(F)F	.	.	-2.1	-7.7	.	.
C[C@@H]1CCCCO[C@@H](CN(C)Cc2ccc(Cl)c(Cl)c2)[C@@H](C)CN([C@H](C)CO)C(=O)c2cc(NC(=O)NC3CCCCC3)ccc2O1	4.6	.	1.2	-11.9	.	.
COc1ccc2c3c([nH]c2c1)[C@@H](CO)N(Cc1nccs1)CC31CCN(Cc2cccnc2)CC1	.	.	0.4	60.4*	.	2.6
O=C(C[C@H]1C=C[C@H](NS(=O)(=O)c2ccccc2)[C@@H](CO)O1)NCc1ccc(Cl)c(Cl)c1	-1.1	.	-0.7	1.3	.	.
CCOC(=O)c1c(-c2ccc(Cl)cc2)csc1/N=C/C1C(=O)CC(C)(C)CC1=O	.	0.3	.	.	.	.
C[C@@H]1CN([C@@H](C)CO)C(=O)Cc2cc(NC(=O)Nc3cccc4ccccc34)ccc2O[C@H]1CN(C)C(=O)Nc1ccc(F)cc1	1.6	.	2.6	13.5	.	.
C[C@H]1CN([C@@H](C)CO)C(=O)c2cc(N(C)C)ccc2O[C@H]1CN(C)Cc1ccc(-c2ccccc2)cc1	-2.8	.	33.4*	7.3	.	.
COCC(=O)N1CCCCN2[C@H](C1)[C@@H](c1ccc(C#Cc3ccc(OC)cc3)cc1)[C@@H]2CO	3.0	.	-6.8	3.5	.	.
COc1ccc2c3c([nH]c2c1)[C@@H](CO)N(C(=O)CN(C)C)CC31CN(CC2CC2)C1	.	.	16.1	55.9*	.	19.0
CS(=O)(=O)N1CCCCN2[C@H](CO)[C@@H](c3ccc(C4=CCCC4)cc3)[C@H]2C1	-2.0	.	28.3*	.	.	.
COc1ccc2cc1Oc1ccc(cc1)CC1c3c(cc(OC)c4c3Oc3cc5c(cc3O4)CCNC5C2)CCN1C (centres undefined)	90.9*	.	.	.	-13.7	.
SMILES	RAD54 inh	NSD2 HMT inh	MLL AF4-AF9 inh	RAD52 anneal inh	N-glyco inh	FN deposit inh
C[C@H](CO)N1C[C@H](C)[C@@H](CN(C)S(C)(=O)=O)Oc2c(NC(=O)Cc3ccccc3)cccc2C1=O	3.4	.	1.7	-1.2	-2.4	30.5*
COc1ccc(NC(=O)N2CCCCN3[C@H](CO)[C@@H](c4ccc(-c5ccccc5F)cc4)[C@H]3C2)cc1	5.2	.	3.3	51.5*	.	7.0
O=S(=O)(c1ccccc1)N1C[C@@H]2N[C@H](C1)C2c1ccc(-c2ccc(F)cc2)cc1 (some centres undefined)	.	.	-5.8	65.9*!	.	-0.3
COc1ccc2oc(C(=O)NCC(c3ccco3)N(C)C)c(C)c2c1 (centres undefined)	-19.0	12.9	34.6*	-22.4	-1.5	-2.7
CO[C@H]1CN(C)C(=O)c2cc(NC(=O)Nc3cc(Cl)cc(Cl)c3)ccc2OC[C@@H](C)NC[C@@H]1C	.	.	.	59.0*	.	-2.9
CN(C(=O)CCc1nnc(-c2ccc(-c3ccccc3)cc2)o1)C1CCOCC1	-2.2	-1.4	-9.2	-14.9	1.2	-2.8
COC(=O)CCSCC(=O)Nc1nnc(C)s1	14.7	.	26.6*	-9.2	3.6	4.2
CN1CCN(Cc2ccc(Sc3ccc(Cl)cc3)c([N+](=O)[O-])c2)CC1	.	16.0	21.2	18.7	-1.9	0.5
O=C(Nc1ccccc1)N1C[C@@H]2[C@H](c3ccccc31)[C@@H](CO)N2C(=O)c1ccncc1	-16.8	.	-13.3	7.3	.	.
C[C@H](CO)N1C[C@H](C)[C@@H](CN(C)Cc2cccc(C(F)(F)F)c2)OCc2ccccc2-c2ccccc2C1=O	.	.	.	.	.	-4.8
C[C@@H]1CCCCO[C@@H](CN(C)Cc2ccccc2)[C@@H](C)CN([C@@H](C)CO)C(=O)c2cc(NS(=O)(=O)c3ccc(Cl)cc3)ccc2O1	2.1	.	2.6	57.8*	.	2.1
COc1ccccc1C1=NOC(Cn2c(NCC3CCCO3)nc3c2c(=O)n(C)c(=O)n3C)C1 (centres undefined)	-3.5	-1.7	3.5	-6.9	1.5	2.2
C[C@@H]1CN([C@@H](C)CO)C(=O)Cc2cc(N(C)C)ccc2O[C@@H]1CN(C)Cc1ccc(Oc2ccccc2)cc1	-2.4	.	38.0*	1.7	.	.
C[C@H](CO)N1C[C@H](C)[C@H](CN(C)S(=O)(=O)c2ccccc2)Oc2c(cccc2N(C)C)C1=O	1.5	.	-2.0	-8.6	.	-2.2
